The results in this text go back to ChEMBL document CHEMBL1955829, “Synthesis and biological evaluation of 4β-sulphonamido and 4β-[(4'-sulphonamido)benzamide]podophyllotoxins as DNA topoisomerase-IIα and apoptosis inducing agents” (2012).

SMILES strings stand for the structures. The source made the active and inactive calls. The calls are words filed in the database; no cut-off is given here.

In the first assay the test system is ZR-75-1. The experiment in a line: Growth inhibition of human ZR-75-1 cells after 48 hrs by sulforhodamine B assay. As to conditions: ZR-75-1, 48 h. Format: functional. In outline: (§1)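 Cells grown in DMEM with 10% FBS and 2 mM L-glutamine, plated at densities set by doubling time, and held 24 h before dosing. Exposure was 48 h to 0.1, 1, 10 and 100 µM in triplicate wells. Cells fixed with cold TCA (final 10%) 60 min at 4 °C and stained with 0.4% SRB 20 min. Bound dye eluted in 10 mM Tris base and read at 540 nm (690 nm reference). GI50 is the concentration giving 50% reduction in net protein gain versus control; values are the mean of three determinations.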
For orientation: Sulforhodamine B stains cellular protein and so reports cell mass.
Take `COc1cc([C@@H]2c3cc4c(cc3[C@@H](NC(=O)c3ccc(NS(=O)(=O)c5ccc(-c6ccccc6)cc5)cc3)[C@H]3COC(=O)[C@H]23)OCO4)cc(OC)c1OC`: the 50% growth inhibitory concentration (GI50) (usually the concentration at which growth is held to half of that of the control) was 2110 nM. In other words, the single-digit micromolar range.
The same measure, in the same setting: to `COc1cc([C@@H]2c3cc4c(cc3[C@@H](NS(=O)(=O)c3cccc5nsnc35)[C@H]3COC(=O)[C@H]23)OCO4)cc(OC)c1OC` belongs 2510 nM.
Take `COc1cc([C@@H]2c3cc4c(cc3[C@@H](NC(=O)c3ccc(NS(=O)(=O)c5ccc(Oc6ccccc6)cc5)cc3)[C@H]3COC(=O)[C@H]23)OCO4)cc(OC)c1OC`: it took 2900 nM to inhibit growth by half (GI50).
With `COc1cc([C@@H]2c3cc4c(cc3[C@@H](NS(=O)(=O)c3cccc5cccnc35)[C@H]3COC(=O)[C@H]23)OCO4)cc(OC)c1OC`, the 50% growth inhibitory concentration (GI50) amounted to 80 nM.
Same read-out and setting: under `COc1cc([C@@H]2c3cc4c(cc3[C@@H](NS(=O)(=O)c3ccc(Oc5ccccc5)cc3)[C@H]3COC(=O)[C@H]23)OCO4)cc(OC)c1OC` stands 2310 nM.

The subject of a further assay is MCF7. The experiment in a line: Growth inhibition of human MCF7 cells after 48 hrs by sulforhodamine B assay. In kind it is functional. As to conditions: MCF7, 48 h. In outline: as §1
In turn, `COc1cc([C@@H]2c3cc4c(cc3[C@@H](NC(=O)c3ccc(NS(=O)(=O)c5ccc(-c6ccccc6)cc5)cc3)[C@H]3COC(=O)[C@H]23)OCO4)cc(OC)c1OC` displayed a concentration for 50% growth inhibition (GI50) of 2300 nM.
Still for that read-out and setting: under `COc1cc([C@@H]2c3cc4c(cc3[C@@H](NS(=O)(=O)c3cccc5nsnc35)[C@H]3COC(=O)[C@H]23)OCO4)cc(OC)c1OC` stands 2210 nM.
`COc1cc([C@@H]2c3cc4c(cc3[C@@H](NS(=O)(=O)c3cccc5cccnc35)[C@H]3COC(=O)[C@H]23)OCO4)cc(OC)c1OC` showed a GI50 of 120 nM. Against the preceding molecule, the GI50 is about 18-fold lower.
Same read-out and setting: to `COc1cc([C@@H]2c3cc4c(cc3[C@@H](NS(=O)(=O)c3ccc(Oc5ccccc5)cc3)[C@H]3COC(=O)[C@H]23)OCO4)cc(OC)c1OC` belongs 2210 nM.

In the next assay the test system is KB. Nature of the assay: Growth inhibition of human KB cells after 48 hrs by sulforhodamine B assay. In kind it is functional.
Settings: not given
In outline:
as §1
For `COc1cc([C@@H]2c3cc4c(cc3[C@@H](NC(=O)c3ccc(NS(=O)(=O)c5ccc(-c6ccccc6)cc5)cc3)[C@H]3COC(=O)[C@H]23)OCO4)cc(OC)c1OC`, halving of growth (GI50) required 2500 nM. In other words, the single-digit micromolar range.
Take `COc1cc([C@@H]2c3cc4c(cc3[C@@H](NC(=O)c3ccc(NS(=O)(=O)c5ccc(Oc6ccccc6)cc5)cc3)[C@H]3COC(=O)[C@H]23)OCO4)cc(OC)c1OC`: the 50% growth inhibitory concentration (GI50) is 2010 nM.
With `COc1cc([C@@H]2c3cc4c(cc3[C@@H](NS(=O)(=O)c3cccc5cccnc35)[C@H]3COC(=O)[C@H]23)OCO4)cc(OC)c1OC`, growth was halved (GI50) at 60 nM.
The same measure, in the same setting: to `COc1cc([C@@H]2c3cc4c(cc3[C@@H](NS(=O)(=O)c3ccc(Oc5ccccc5)cc3)[C@H]3COC(=O)[C@H]23)OCO4)cc(OC)c1OC` belongs 2310 nM.

System in another assay: not listed separately
Nature of the assay: Growth inhibition of human DWD cells after 48 hrs by sulforhodamine B assay. Format: functional.
Settings: not given
In short, it runs like this: as §1
Molecule `COc1cc([C@@H]2c3cc4c(cc3[C@@H](NC(=O)c3ccc(NS(=O)(=O)c5ccc(-c6ccccc6)cc5)cc3)[C@H]3COC(=O)[C@H]23)OCO4)cc(OC)c1OC` came in with a concentration for 50% growth inhibition (GI50) of 2880 nM.
On the same count and under the same terms, under `COc1cc([C@@H]2c3cc4c(cc3[C@@H](NC(=O)c3ccc(NS(=O)(=O)c5ccc(Oc6ccccc6)cc5)cc3)[C@H]3COC(=O)[C@H]23)OCO4)cc(OC)c1OC` stands 2100 nM; under `COc1cc([C@@H]2c3cc4c(cc3[C@@H](NS(=O)(=O)c3cccc5cccnc35)[C@H]3COC(=O)[C@H]23)OCO4)cc(OC)c1OC`, 170 nM.
Take `COc1cc([C@@H]2c3cc4c(cc3[C@@H](NS(=O)(=O)c3ccc(Oc5ccccc5)cc3)[C@H]3COC(=O)[C@H]23)OCO4)cc(OC)c1OC`: halving of growth (GI50) required 2910 nM.

A further assay concerns COLO 205. The experiment in a line: Growth inhibition of human COLO205 cells after 48 hrs by sulforhodamine B assay. In kind it is functional. Conditions: COLO 205, 48 h. In outline: as §1
As to `COc1cc([C@@H]2c3cc4c(cc3[C@@H](NC(=O)c3ccc(NS(=O)(=O)c5ccc(-c6ccccc6)cc5)cc3)[C@H]3COC(=O)[C@H]23)OCO4)cc(OC)c1OC`, growth was halved (GI50) at 2800 nM. This lies in the single-digit micromolar range.
In turn, `COc1cc([C@@H]2c3cc4c(cc3[C@@H](NS(=O)(=O)c3cccc5cccnc35)[C@H]3COC(=O)[C@H]23)OCO4)cc(OC)c1OC` registered a GI50 of 40 nM.

A further assay has as its system A549. The experiment in a line: Growth inhibition of human A549 cells after 48 hrs by sulforhodamine B assay. As to conditions: A549, 48 h. In kind it is functional. In outline: as §1
Turning to `COc1cc([C@@H]2c3cc4c(cc3[C@@H](NS(=O)(=O)c3cccc5nsnc35)[C@H]3COC(=O)[C@H]23)OCO4)cc(OC)c1OC`, growth was halved (GI50) at 2710 nM. This counts as single-digit micromolar.
Still for that read-out and setting: to `COc1cc([C@@H]2c3cc4c(cc3[C@@H](NC(=O)c3ccc(NS(=O)(=O)c5ccc(Oc6ccccc6)cc5)cc3)[C@H]3COC(=O)[C@H]23)OCO4)cc(OC)c1OC` belongs 2700 nM; to `COc1cc([C@@H]2c3cc4c(cc3[C@@H](NS(=O)(=O)c3cccc5cccnc35)[C@H]3COC(=O)[C@H]23)OCO4)cc(OC)c1OC`, 40 nM.
`COc1cc([C@@H]2c3cc4c(cc3[C@@H](NS(=O)(=O)c3ccc(Oc5ccccc5)cc3)[C@H]3COC(=O)[C@H]23)OCO4)cc(OC)c1OC`: the GI50 was determined as 2110 nM.

The next assay has as its system HOP-62. Nature of the assay: Growth inhibition of human HOP62 cells after 48 hrs by sulforhodamine B assay. Conditions: HOP-62, 48 h. In kind it is functional. In short, it runs like this: as §1
For `COc1cc([C@@H]2c3cc4c(cc3[C@@H](NS(=O)(=O)c3cccc5nsnc35)[C@H]3COC(=O)[C@H]23)OCO4)cc(OC)c1OC`, the GI50 was 2210 nM.
As for `COc1cc([C@@H]2c3cc4c(cc3[C@@H](NC(=O)c3ccc(NS(=O)(=O)c5ccc(Oc6ccccc6)cc5)cc3)[C@H]3COC(=O)[C@H]23)OCO4)cc(OC)c1OC`, halving of growth (GI50) required 2000 nM. The GI50 values of the last two molecules are within 1.5-fold of each other.
The same measure, in the same setting: to `COc1cc([C@@H]2c3cc4c(cc3[C@@H](NS(=O)(=O)c3cccc5cccnc35)[C@H]3COC(=O)[C@H]23)OCO4)cc(OC)c1OC` belongs 60 nM.

In another assay the test system is A2780. The experiment in a line: Growth inhibition of human A2780 cells after 48 hrs by sulforhodamine B assay. In kind it is functional. Conditions: A2780, 48 h. In outline:
as §1
Molecule `COc1cc([C@@H]2c3cc4c(cc3[C@@H](NC(=O)c3ccc(NS(=O)(=O)c5ccc(-c6ccccc6)cc5)cc3)[C@H]3COC(=O)[C@H]23)OCO4)cc(OC)c1OC` returned a GI50 of 2510 nM.
On the same count and under the same terms, to `COc1cc([C@@H]2c3cc4c(cc3[C@@H](NS(=O)(=O)c3cccc5nsnc35)[C@H]3COC(=O)[C@H]23)OCO4)cc(OC)c1OC` belongs 2310 nM; to `COc1cc([C@@H]2c3cc4c(cc3[C@@H](NS(=O)(=O)c3cccc5cccnc35)[C@H]3COC(=O)[C@H]23)OCO4)cc(OC)c1OC`, 80 nM.
The same measure, in the same setting: to `COc1cc([C@@H]2c3cc4c(cc3[C@@H](NS(=O)(=O)c3ccc(Oc5ccccc5)cc3)[C@H]3COC(=O)[C@H]23)OCO4)cc(OC)c1OC` belongs 2400 nM.

A further assay relates to COLO 205. The experiment in a line: Cytotoxicity against human COLO205 cells at 2 uM after 24 hrs by MTT assay. Format: functional, cell-based.
Settings: not given
In outline:
(§2)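 Colo-205 cells plated at 10,000 per well, left overnight, then exposed 24 h at 2, 4 or 8 µM. MTT added for 2 h at 37 °C, formazan dissolved in extraction buffer, and optical density read at 570 nm against untreated cells.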
For orientation: Tetrazolium dyes change colour on reduction, which living cells bring about.
Turning to `COc1cc([C@@H]2c3cc4c(cc3[C@@H](NS(=O)(=O)c3cccc5cccnc35)[C@H]3COC(=O)[C@H]23)OCO4)cc(OC)c1OC`, the outcome was Active.

The subject of another assay is COLO 205. The experiment in a line: Cytotoxicity against human COLO205 cells at 4 uM after 24 hrs by MTT assay.
Settings: not given
Format: functional, cell-based. In outline:
as §2
On to `COc1cc([C@@H]2c3cc4c(cc3[C@@H](NS(=O)(=O)c3cccc5cccnc35)[C@H]3COC(=O)[C@H]23)OCO4)cc(OC)c1OC`, for which the outcome was Active.

The next assay relates to COLO 205. The experiment in a line: Cytotoxicity against human COLO205 cells at 8 uM after 24 hrs by MTT assay.
Settings: not given
Format: functional, cell-based. In short, it runs like this:
as §2
In the case of `COc1cc([C@@H]2c3cc4c(cc3[C@@H](NS(=O)(=O)c3cccc5cccnc35)[C@H]3COC(=O)[C@H]23)OCO4)cc(OC)c1OC`, the result was Active.

The next assay concerns COLO 205. Nature of the assay: Cell cycle arrest in human COLO205 cells assessed as accumulation at G0 phase at 4 uM after 24 hrs by FACS analysis (reference value: 4.29%).
Settings: not given
In kind it is functional. In outline:
(§3)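 Colo-205 cells seeded at […] per 60 mm dish and treated 24 h at 4 µM; TSA arm used TSA at 4 µM for 12 h. Cells trypsinised, fixed in ice-cold 70% ethanol 30 min at 4 °C, RNase 1 mg/mL 30 min at 37 °C, then propidium iodide/citrate/Triton stain. DNA content of 20,000 events read by flow cytometry; phase percentages from histograms.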
(In general: In flow cytometry, cells or beads pass a laser one at a time.)
Turning to `COc1cc([C@@H]2c3cc4c(cc3[C@@H](NS(=O)(=O)c3cccc5cccnc35)[C@H]3COC(=O)[C@H]23)OCO4)cc(OC)c1OC`, the Activity worked out at 3.06%.

For a further assay, the system named is COLO 205. The experiment in a line: Cell cycle arrest in human COLO205 cells assessed as accumulation at G1 phase at 4 uM after 24 hrs by FACS analysis (reference value: 60.89%). Format: functional.
Settings: not given
In short, it runs like this:
as §3
On to `COc1cc([C@@H]2c3cc4c(cc3[C@@H](NS(=O)(=O)c3cccc5cccnc35)[C@H]3COC(=O)[C@H]23)OCO4)cc(OC)c1OC`, for which the Activity is 58.41%.

In the next assay the test system is COLO 205. The experiment in a line: Cell cycle arrest in human COLO205 cells assessed as accumulation at S phase at 4 uM after 24 hrs by FACS analysis (reference value: 8.91%). In kind it is functional.
Settings: not given
In short, it runs like this:
as §3
Regarding `COc1cc([C@@H]2c3cc4c(cc3[C@@H](NS(=O)(=O)c3cccc5cccnc35)[C@H]3COC(=O)[C@H]23)OCO4)cc(OC)c1OC`, the “Percentage of cells in S phase” value is recorded as 10.35%.

The subject of the next assay is COLO 205. The experiment in a line: Cell cycle arrest in human COLO205 cells assessed as accumulation at G2/M phase at 4 uM after 24 hrs by FACS analysis (reference value: 25.92%).
Settings: not given
In kind it is functional. In outline: as §3
Turning to `COc1cc([C@@H]2c3cc4c(cc3[C@@H](NS(=O)(=O)c3cccc5cccnc35)[C@H]3COC(=O)[C@H]23)OCO4)cc(OC)c1OC`, the “Percentage of cells in G2/M phase” value was 28.19%.
